Consider 14 compounds from publication PMC3586205 (European journal of pharmacology, 2012).

pKi: −log10 of the molar value. “Also recorded” adds a separate entry of the source. Like-named read-outs stand apart in the source and are kept apart here.

Assay [1] concerns the target T1, human cannabinoid CB1 receptor (Homo sapiens, UniProt P21554). The note with it: cited from earlier work.
Assay [2] has as its system food intake in mice. The experiment in a line: Feeding behavior: 1-h food intake after 24-h food deprivation. It counts as in vivo. The note with it: for decrease in feeding compared to vehicle: 60 min pre-session, significant; for dose that significantly decreased feeding: i.p.
Assay [3] concerns the target T2, human cannabinoid CB2 receptor (Homo sapiens, UniProt P34972). The note with it: read-out: CB2 Ki (± SEM), displacement of [3H]CP55,940, cited from earlier work. Background: Loss of bound radioactivity is the signal in a displacement assay; it reports binding, not function.
Assay [4] relates to ring immobility in mice. The note with it: cited from earlier work.
The test system of assay [5] is spontaneous activity in mice. The note with it: cited from earlier work; for SA ED50 (95% confidence limits): i.v.
Assay [6] deals with cannabinoid agonist-like effects in mice. The settings on record: cited from earlier work; for % of maximal cannabinoid agonist-like activity in each of the four tests: ref Wiley et al. (2012); for profile in test battery: ref Wiley et al. (2011).
The subject of assay [7] is tail flick latency in mice. The note with it: cited from earlier work; for %MPE, maximum possible antinociceptive effect in tail flick (maximum effect): 10 mg/kg i.v.; for %MPE tail flick (maximum effect): 30 mg/kg i.v.; for %MPE tail flick ED50 (95% confidence limits): i.v.
The target in assay [8] is T2, human cannabinoid CB2 receptor. Kind of assay: Cannabinoid CB2 receptor radioligand binding, displacement of [3H]CP55,940. The procedure, abridged: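 CHO cells stably expressing human CB2 receptor; membranes made in 50 mM Tris-HCl, 3 mM MgCl2, 1 mM EGTA, pH 7.4. Membrane (10 μg protein) incubated with 1 nM [3H]CP55,940 and varying test compound in 50 mM Tris-HCl pH 7.4, 3 mM MgCl2, 0.2 mM EGTA, 0.5% BSA, 60 min at 30 °C. Non-specific binding was taken with 1 μM unlabeled CP55,940. Bound and free were separated by GF/B filtration with cold Tris-BSA washes, then counted by liquid scintillation.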

Assay [9] addresses T1, human cannabinoid CB1 receptor. The experiment in a line: Cannabinoid CB1 receptor radioligand binding, displacement of [3H]CP55,940.
Assay [10] deals with rectal temperature in mice. The settings on record: cited from earlier work; for RT (maximum effect): 30 mg/kg i.v.; for RT ED50 (95% confidence limits): i.v.
The subject of assay [11] is food intake in mice. The settings on record: ref Wiley et al., cited from earlier work; for dose (as low as) that suppressed eating: same food intake protocol, 2005.
The mark [12] stands for this setting: read-out: CB1 Ki (± SEM), displacement of [3H]CP55,940, ref Wiley et al. (2012).
Setting [13] is: 3 mg/kg i.v., ref Wiley et al. (2012).
The mark [14] stands for this setting: 10 mg/kg i.v., ref Wiley et al. (2012).
[15] abbreviates: 10 mg/kg i.v., stim=stimulation, ref Wiley et al. (2012).
The mark [16] stands for this setting: 30 mg/kg i.v., ref Wiley et al. (2001).
Where [17] appears, read: read-out: CB1 Ki (± SEM), displacement of [3H]CP55,940, ref Wiley et al. (2011).
The mark [18] stands for this setting: read-out: CB1 receptor binding affinity Ki, ref Wiley et al., 2005.
Setting [19] is: present study and H.A. Navarro, personal communication.

T1 sequence (P21554 whole entry): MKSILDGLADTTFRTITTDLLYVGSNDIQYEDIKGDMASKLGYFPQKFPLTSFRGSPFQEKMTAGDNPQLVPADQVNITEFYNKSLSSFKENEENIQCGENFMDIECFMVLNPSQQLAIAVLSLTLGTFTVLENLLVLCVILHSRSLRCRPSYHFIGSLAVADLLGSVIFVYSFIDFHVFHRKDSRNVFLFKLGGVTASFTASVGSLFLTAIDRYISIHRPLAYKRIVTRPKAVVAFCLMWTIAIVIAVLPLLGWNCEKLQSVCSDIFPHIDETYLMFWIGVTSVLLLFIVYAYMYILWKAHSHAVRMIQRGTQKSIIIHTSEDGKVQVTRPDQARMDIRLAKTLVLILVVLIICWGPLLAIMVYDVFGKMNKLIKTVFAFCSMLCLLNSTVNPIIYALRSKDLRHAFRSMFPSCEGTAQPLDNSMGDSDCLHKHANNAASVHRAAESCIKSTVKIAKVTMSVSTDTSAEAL
T2 sequence (P34972 whole entry): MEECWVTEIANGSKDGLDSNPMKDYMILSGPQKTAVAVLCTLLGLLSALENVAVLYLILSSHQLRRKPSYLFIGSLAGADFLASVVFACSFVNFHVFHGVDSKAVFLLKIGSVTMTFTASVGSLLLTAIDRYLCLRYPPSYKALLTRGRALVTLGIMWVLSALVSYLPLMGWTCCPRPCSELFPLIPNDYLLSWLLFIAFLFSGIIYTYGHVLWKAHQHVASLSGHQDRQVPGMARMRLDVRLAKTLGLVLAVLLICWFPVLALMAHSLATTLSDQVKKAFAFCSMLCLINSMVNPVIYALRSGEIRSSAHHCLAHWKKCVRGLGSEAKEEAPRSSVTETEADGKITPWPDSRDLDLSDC

With “3-bromopropyl carboxamide analog [Compound O-2154]”, the pKi (usually −log10 of the Ki, conventionally taken in molar units) in assay [1] (setting [12]) was 7.42; in assay [3] (ref Wiley et al. (2012)), 6.14. Moreover, the “decrease in feeding compared to vehicle” value in assay [2] (56 mg/kg i.p.) is on record as 60%. In [4] (setting [13]), the “RI, % time immobile (single dose)” value was 35% (3). In addition, the “SA, % inhibition of activity of vehicle control group (single dose)” value in [5] (setting [13]) is recorded as 70% (3). The “% of maximal cannabinoid agonist-like activity in each of the four tests” value in assay [6] (3 mg/kg) is “at least 50%”. The “%MPE in tail flick (single dose)” value in assay [7] (setting [13]) is listed as 50% (3).

Take “3-cyanopropyl carboxamide analog [Compound O-2155]”: the negative-log Ki (pKi) is 6.65 in [1] (setting [12]) and 5.73 in assay [3] (ref Wiley et al. (2012)). Further, the “decrease in feeding compared to vehicle” value in [2] (30 mg/kg i.p.) came out at 55%. The “RI, % time immobile on elevated ring (maximum effect)” value in assay [4] (setting [14]) is given as 47% (10). Also, the “SA, % inhibition of activity of vehicle control group (maximum effect)” value (“SA, % inhibition of activity … (maximum effect)” for short) in assay [5] (setting [15]) was 86% (10). Further, the “% of maximal cannabinoid agonist-like activity in each of the four tests” value in assay [6] (10 mg/kg) is listed as “at least 50%”. The “%MPE, maximum possible antinociceptive effect in tail flick (maximum effect)” value in assay [7] (ref Wiley et al. (2012)) is on record as 89% (10).

In the case of `Cc1c(C(=O)NCC2CCC(CNS(C)(=O)=O)CC2)nn(-c2ccc(Cl)cc2Cl)c1-c1ccc(Cl)cc1` (stereo not shown) [13226–70, 5-(4-chlorophenyl)-1-(2,4-dichlorophenyl)–N-{[4-(methanesulfonamido-methyl)cyclohexyl]methyl}-4-methyl-1H-pyrazole-3-carboxamide], the “effect on food intake” value in assay [2] (doses up to 30 mg/kg i.p.) is “failed to alter food intake”.

Turning to `O=C(NN1CCCCC1)c1nn(-c2ccc(Cl)cc2Cl)c2cc(Br)ccc12` [Compound O-1654, 6-bromo-1-(2,4-dichlorophenyl)–N-(piperidin-1-yl)-1H-indazole-3-carboxamide], the pKi in [8] is 5.93; in assay [9], 6.06. Also, the “effect on food intake” value in assay [2] (doses up to 100 mg/kg i.p.) is “did not affect food intake”.

In the case of `CCCCC(C)c1ccc(-c2c(C)c(C(=O)NN3CCCCC3)nn2-c2ccc(Cl)cc2Cl)cc1` (stereo not shown) [Compound O-1690, 1-(2,4-dichlorophenyl)-5-[4-(hexan-2-yl)phenyl]-4-methyl-N-(piperidin-1-yl)-1H-pyrazole-3-carboxamide], the pKi in [1] (read-out: CB1 Ki (± SEM), displacement of [3H]CP55,940, ref Wiley et al. (2001)) was 8.59. Moreover, in assay [10] (ref Wiley et al. (2001)), the “RT (maximum effect)” value was “inactive (30)”. For the same compound, in assay [2] (doses up to 30 mg/kg i.p.), the “effect on food intake” value is “did not alter food intake”. In assay [4] (setting [16]), the “RI (maximum effect)” value was “inactive (30)”. Also, the “SA (maximum effect)” value in assay [5] (setting [16]) is “inactive (30)”. Also, the “activity in test battery when tested alone” value in assay [6] (ref Wiley et al., 2001) was “inactive”. For the same compound, the “%MPE tail flick (maximum effect)” value in assay [7] (ref Wiley et al. (2001)) was “inactive (30)”.

On to `CC1=CC[C@@H]2[C@@H](C1)c1ccc(CC#CCCCC(=O)NCCc3ccc(S(N)(=O)=O)cc3)cc1OC2(C)C` [Compound O-1720], for which the negative logarithm of the Ki (pKi) in assay [8] (read-out: CB2 Ki (± SEM), displacement of [3H]CP55,940) is 6.10; in assay [9] (read-out: CB1 Ki (± SEM), displacement of [3H]CP55,940) it was 6.04. In addition, the “decrease in feeding compared to vehicle” value in assay [2] (100 mg/kg i.p.) stood at 24%. For the same compound, in assay [2], the “dose that significantly decreased feeding” value stood at 100 mg/kg.

Regarding `CCS(=O)(=O)NCCCC#CCc1cc(O)c2c(c1)OC(C)(C)[C@@H]1CC=C(C)C[C@@H]21` [Compound O-1991, N-{6-[(6aR,10aR)-1-hydroxy-6,6,9-trimethyl-6a,7,10,10a-tetrahydro-6H-benzo[c]chromen-3-yl]hex-4-yn-1-yl}ethane-sulfonamide], the pKi in assay [1] (setting [17]) was 7.52; in assay [3] (ref Wiley et al. (2011)), 8.85. For the same compound, the “RT ED50 (95% confidence limits)” value in assay [10] (ref Wiley et al. (2011)) is recorded as 0.8 (0.4–1.6) mg/kg. Moreover, the “decrease in feeding compared to vehicle” value in assay [2] (56 mg/kg i.p.) came out at 79%. In addition, the “dose that significantly decreased feeding” value in [2] was found to be 56 mg/kg. In addition, the “SA ED50 (95% confidence limits)” value in [5] (ref Wiley et al. (2011)) is on record as 2 (1–3) mg/kg. Moreover, in assay [6], the “profile in test battery” value is reported as “exhibit agonist-like in vivo effects”. Also, the “%MPE tail flick ED50 (95% confidence limits)” value in assay [7] (ref Wiley et al. (2011)) is on record as 0.9 (0.6–1.4) mg/kg.

Consider `CC1=CCC2C(C1)c1c(O)cc(CC#CCCCNS(C)(=O)=O)cc1OC2(C)C` (stereo not shown) [Compound O-2050, 3-(6′-methane-sulfamidohex-2-yne)-Δ^8-tetrahydrocannabinol], for which the results for the pKi in assay [1] (read-out: CB1 Ki (± SEM)) and in assay [3] (ref Wiley et al. (2011)) were 8.60 and 9.70, respectively. In addition, in [11] (same procedure, 2011), the “effect on food intake” value was “decrease food intake”. Further, the “RT (maximum effect)” value in [10] (ref Wiley et al. (2011)) is “inactive (30)”. Moreover, in [5] (30 mg/kg i.v., ref Wiley et al. (2011)), the “SA, % inhibition of activity … (maximum effect)” value is 69% (30). Moreover, the “profile in test battery” value in assay [6] is given as “did not affect responses in the in vivo test battery”. Moreover, the “%MPE tail flick (maximum effect)” value in assay [7] (ref Wiley et al. (2011)) was “inactive (30)”.

As for `CCS(=O)(=O)NCCCCC(C)(C)c1cc(O)c2c(c1)OC(C)(C)[C@@H]1CC=C(C)C[C@@H]21` [Compound O-2113, N-{5-[(6aR,10aR)-1-hydroxy-6,6,9-tri-methyl-6a,7,10,10a-tetrahydro-6H-benzo[c]chromen-3-yl]-5-methylhexyl}ethanesulfonamide], the values for the pKi in assay [1] (setting [17]) and in [3] (ref Wiley et al. (2011)) were 8.77 and 10.10, respectively. The “RT ED50 (95% confidence limits)” value in assay [10] (ref Wiley et al. (2011)) is on record as 1.4 (0.3–4.6) mg/kg. In assay [2] (30 mg/kg i.p.), the “decrease in feeding compared to vehicle” value was determined as 97%. The “dose that significantly decreased feeding” value in [2] was 30 mg/kg. In assay [5] (ref Wiley et al. (2011)), the “SA ED50 (95% confidence limits)” value was 0.4 (0.1–1.8) mg/kg. In assay [6], the “profile in test battery” value is listed as “exhibit agonist-like in vivo effects”. Also, the “%MPE tail flick ED50 (95% confidence limits)” value in assay [7] (ref Wiley et al. (2011)) was 0.3 (0.1–1) mg/kg.

As for `Cc1c(C(=O)NN2CCCCC2)nn(-c2ccc(Cl)cc2Cl)c1-c1ccc(CCCCCN=[N+]=[N-])cc1` [Compound O-3257, 5-(4-(5-azidopentyl)phenyl)-1-(2,4-dichlorophenyl)-4-methyl-N-(piperidin-1-yl)-1H-pyrazole-3-carboxamide, reference compound], in assay [1] (setting [18]), the pKi was 8.66. The “dose (as low as) that suppressed eating” value in assay [11] is 1 mg/kg.

As for `Cc1c(C(=O)NN2CCCCC2)nn(-c2ccc(Cl)cc2Cl)c1-c1ccc(CCCCC[N+](=O)[O-])cc1` [Compound O-3259, 1-(2,4-dichlor-ophenyl)-4-methyl-5-(4-(5-nitropentyl)phenyl)–N-(piperidin-1-yl)-1H-pyrazole-3-carboxamide, reference compound], in assay [1] (setting [18]), the pKi is 8.92. The “dose (as low as) that suppressed eating” value in assay [11] is reported as 1 mg/kg.

Take `Cc1c(C(=O)NN2CCCCC2)nn(-c2ccc(Cl)cc2Cl)c1-c1ccc(Cl)cc1` [Rimonabant, reference compound]: the “RT, change in rectal temperature compared to pre-drug (maximum effect)” value in [10] (setting [14]) was “inactive (10)”. Besides, the entries for the “decrease in feeding compared to vehicle” value in assay [2] (1 mg/kg i.p.) and in [2] (10 mg/kg i.p.) were 47% and 41%, respectively. Moreover, in [5] (setting [15]), the “SA, % inhibition of activity … (maximum effect)” value is reported as “stim (10)”. The “%MPE, maximum possible antinociceptive effect in tail flick (maximum effect)” value in [7] (ref Wiley et al. (2012)) was “inactive (10)”.

Take Hemopressin [reference compound]: the “displacement of [3H]CP55,940 from CB2 receptors” value in [8] (setting [19]) is recorded as “failed to displace”. Further, the “effect on food intake” value in assay [2] (doses up to 3 mg/kg i.p.) is given as “did not affect food intake; also recorded: did not affect feeding”. For the same compound, in assay [9] (setting [19]), the “displacement of [3H]CP55,940 from CB1 receptors” value is given as “failed to displace”.

As for “N-allyl carboxamide analog [Compound O-4373]”, the values for the negative-log Ki (pKi) in [1] (setting [12]) and in [3] (ref Wiley et al. (2012)) were 6.83 and 5.77, respectively. The “RT ED50 (95% confidence limits)” value in assay [10] (ref Wiley et al. (2012)) is recorded as 2.9 (2.1–5.0) mg/kg. Besides, in assay [2] (30 mg/kg i.p.), the “decrease in feeding compared to vehicle” value amounted to 73%. In addition, the “RI ED50 (95% confidence limits)” value in assay [4] (i.v., ref Wiley et al. (2012)) is on record as 4.2 (2.5–7.0) mg/kg. Moreover, in assay [5] (ref Wiley et al. (2012)), the “SA ED50 (95% confidence limits)” value is reported as 2.3 (1.0–5.2) mg/kg.
